Laboratory results taken from ChEMBL document CHEMBL3232963, “Discovery of a potent and selective α3β4 nicotinic acetylcholine receptor antagonist from an α-conotoxin synthetic combinatorial library” (J Med Chem, 2014).
Numbered stars: 1 amine (or outer) side, 2 acyl side, 3 side chain; on linkers, the order of the positions; unused ones are H or OH. Bridge positions count the residues as written; N and C are the ends. Square brackets hold non-standard residues; d marks the D form. Peptide text beside a SMILES is read from it. X1 = O=C([C@H](CC1C=Nc2ccccc21)N[*:1])[*:2]; Nle = CCCC[C@H](N)C(=O)O; Nva = CCC[C@H](N)C(=O)O; Abu = CC[C@H](N)C(=O)O

Target: Neuronal acetylcholine receptor; alpha3/beta4 (Rattus norvegicus) (UniProt P04757+P12392)
Assay: Antagonist activity at rat alpha3beta4 nAChR expressed in HEK293 cells assessed as inhibition of epibatadine-induced effect at 10 uM after 30 mins by fluorescent membrane potential assay relative to mecamylamine
Type: cell-based
Procedure, shortened: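 Rat α3β4 nAChR stably expressed in HEK293 cells; crude, SPE-desalted individual peptides tested at 10 μM in HBSS with membrane potential blue dye, 30 min at 37 °C. Fluorescence change read after epibatidine (0.1 μM). Percent inhibition set against 10 μM mecamylamine taken as 100%.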

First: CCC[C@@H]1NC(=O)[C@H](Cc2c[nH]c3ccccc23)NC(=O)[C@H](Cc2ccccc2)NC(=O)[C@@H]2CSSC[C@H](NC(=O)CN)C(=O)N[C@@H](CSSC[C@@H](C(=O)O)NC(=O)[C@H](Cc3ccc(O)cc3)NC1=O)C(=O)N[C@@H](CO)C(=O)N[C@@H](Cc1cnc[nH]1)C(=O)N1CCC[C@H]1C(=O)N1CCC[C@H]1C(=O)N2 (H-GCCSHPPCFW[Nva]YC-OH; disulfide 2-8, 3-13)
Second: CCCC[C@@H]1NC(=O)[C@H](CO)NC(=O)[C@@H]2CSSC[C@@H](C(=O)O)NC(=O)[C@H](Cc3ccc(O)cc3)NC(=O)[C@H](CCC)NC(=O)[C@H](Cc3c[nH]c4ccccc34)NC(=O)[C@H](Cc3ccccc3)NC(=O)[C@H](CSSC[C@H](NC(=O)CN)C(=O)N2)NC(=O)[C@@H]2CCCN2C(=O)[C@@H]2CCCN2C1=O (H-GCCS[Nle]PPCFW[Nva]YC-OH; disulfide 2-8, 3-13)
The inhibition of the first is lower: 47.8% for the first, 61.6% for the second.

Going from `CCC[C@@H]1NC(=O)[C@H](CC)NC(=O)[C@H]([C@H](C)CC)NC(=O)[C@@H]2CSSC[C@H](NC(=O)CN)C(=O)N[C@@H](CSSC[C@@H](C(=O)O)NC(=O)[C@H](Cc3ccc(O)cc3)NC1=O)C(=O)N[C@@H](CO)C(=O)N[C@@H](Cc1cnc[nH]1)C(=O)N1CCC[C@H]1C(=O)N1CCC[C@H]1C(=O)N2` to `CCCC[C@@H]1NC(=O)[C@H](CC)NC(=O)[C@H]([C@H](C)CC)NC(=O)[C@@H]2CSSC[C@H](NC(=O)CN)C(=O)N[C@@H](CSSC[C@@H](C(=O)O)NC(=O)[C@H](Cc3ccc(O)cc3)NC1=O)C(=O)N[C@@H](CO)C(=O)N[C@@H](Cc1cnc[nH]1)C(=O)N1CCC[C@H]1C(=O)N1CCC[C@H]1C(=O)N2`, the inhibition rises from 62.3% to 67.2%.

First: CCCC[C@@H]1NC(=O)[C@H](CC)NC(=O)[C@H](Cc2ccccc2)NC(=O)[C@@H]2CSSC[C@H](NC(=O)CN)C(=O)N[C@@H](CSSC[C@@H](C(=O)O)NC(=O)[C@@H]3CCCN3C1=O)C(=O)N[C@@H](CO)C(=O)N[C@@H](CCCC)C(=O)N1CCC[C@H]1C(=O)N[C@@H](CC)C(=O)N2 (H-GCCS[Nle]P[Abu]CF[Abu][Nle]PC-OH; disulfide 2-8, 3-13)
Second: CCCC[C@@H]1NC(=O)[C@H](CC)NC(=O)[C@H](Cc2ccccc2)NC(=O)[C@@H]2CSSC[C@H](NC(=O)CN)C(=O)N[C@@H](CSSC[C@@H](C(=O)O)NC(=O)[C@@H]3CCCN3C1=O)C(=O)N[C@@H](CO)C(=O)N[C@@H](Cc1cnc[nH]1)C(=O)N1CCC[C@H]1C(=O)N[C@@H](CC)C(=O)N2 (H-GCCSHP[Abu]CF[Abu][Nle]PC-OH; disulfide 2-8, 3-13)
The inhibition of the first is higher: 36.6% for the first, 35.5% for the second.

Compared with `CCC[C@@H]1NC(=O)[C@H](Cc2c[nH]c3ccccc23)NC(=O)[C@H](Cc2ccccc2)NC(=O)[C@@H]2CSSC[C@H](NC(=O)CN)C(=O)N[C@@H](CSSC[C@@H](C(=O)O)NC(=O)[C@@H]3CCCN3C1=O)C(=O)N[C@@H](CO)C(=O)N[C@@H](Cc1cnc[nH]1)C(=O)N1CCC[C@H]1C(=O)N1CCC[C@H]1C(=O)N2` (H-GCCSHPPCFW[Nva]PC-OH; disulfide 2-8, 3-13), `CCCC[C@@H]1NC(=O)[C@H](Cc2c[nH]c3ccccc23)NC(=O)[C@H](Cc2ccccc2)NC(=O)[C@@H]2CSSC[C@H](NC(=O)CN)C(=O)N[C@@H](CSSC[C@@H](C(=O)O)NC(=O)[C@@H]3CCCN3C1=O)C(=O)N[C@@H](CO)C(=O)N[C@@H](Cc1cnc[nH]1)C(=O)N1CCC[C@H]1C(=O)N1CCC[C@H]1C(=O)N2` (H-GCCSHPPCFW[Nle]PC-OH; disulfide 2-8, 3-13) is lower in inhibition: 49% for the first, 15.3% for the second.

First: CCCC[C@@H]1NC(=O)[C@H](CC)NC(=O)[C@H]([C@H](C)CC)NC(=O)[C@@H]2CSSC[C@H](NC(=O)CN)C(=O)N[C@@H](CSSC[C@@H](C(=O)O)NC(=O)[C@@H]3CCCN3C1=O)C(=O)N[C@@H](CO)C(=O)N[C@@H](Cc1cnc[nH]1)C(=O)N1CCC[C@H]1C(=O)N[C@@H](CC)C(=O)N2
Second: CCC[C@@H]1NC(=O)[C@H](CC)NC(=O)[C@H]([C@H](C)CC)NC(=O)[C@@H]2CSSC[C@H](NC(=O)CN)C(=O)N[C@@H](CSSC[C@@H](C(=O)O)NC(=O)[C@@H]3CCCN3C1=O)C(=O)N[C@@H](CO)C(=O)N[C@@H](Cc1cnc[nH]1)C(=O)N1CCC[C@H]1C(=O)N[C@@H](CC)C(=O)N2
The inhibition of the first is lower: 36.2% for the first, 41.2% for the second.

First: CCCC[C@@H]1NC(=O)[C@H](CO)NC(=O)[C@@H]2CSSC[C@@H](C(=O)O)NC(=O)[C@H](Cc3ccc(O)cc3)NC(=O)[C@H](CCC)NC(=O)[C@H](Cc3c[nH]c4ccccc34)NC(=O)[C@H]([C@H](C)CC)NC(=O)[C@H](CSSC[C@H](NC(=O)CN)C(=O)N2)NC(=O)[C@H](CC)NC(=O)[C@@H]2CCCN2C1=O
Second: CCCC[C@@H]1NC(=O)[C@H](Cc2c[nH]c3ccccc23)NC(=O)[C@H]([C@H](C)CC)NC(=O)[C@@H]2CSSC[C@H](NC(=O)CN)C(=O)N[C@@H](CSSC[C@@H](C(=O)O)NC(=O)[C@H](Cc3ccc(O)cc3)NC1=O)C(=O)N[C@@H](CO)C(=O)N[C@@H](CCCC)C(=O)N1CCC[C@H]1C(=O)N[C@@H](CC)C(=O)N2
The inhibition of the first is lower: 61.9% for the first, 68.6% for the second.

Going from `CCCC[C@@H]1NC(=O)[C@H](CO)NC(=O)[C@@H]2CSSC[C@@H](C(=O)O)NC(=O)[C@@H]3CCCN3C(=O)[C@H](CCC)NC(=O)[C@H](CC)NC(=O)[C@H]([C@H](C)CC)NC(=O)[C@H](CSSC[C@H](NC(=O)CN)C(=O)N2)NC(=O)[C@H](CC)NC(=O)[C@@H]2CCCN2C1=O` to `CCCC[C@@H]1NC(=O)[C@H](CC)NC(=O)[C@H]([C@H](C)CC)NC(=O)[C@@H]2CSSC[C@H](NC(=O)CN)C(=O)N[C@@H](CSSC[C@@H](C(=O)O)NC(=O)[C@H](Cc3ccc(O)cc3)NC1=O)C(=O)N[C@@H](CO)C(=O)N[C@@H](CCCC)C(=O)N1CCC[C@H]1C(=O)N1CCC[C@H]1C(=O)N2`, the inhibition rises from 19.2% to 63.8%.

Going from `CCCC[C@@H]1NC(=O)[C@H](CC2C=Nc3ccccc32)NC(=O)[C@H](Cc2ccccc2)NC(=O)[C@@H]2CSSC[C@H](NC(=O)CN)C(=O)N[C@@H](CSSC[C@@H](C(=O)O)NC(=O)[C@@H]3CCCN3C1=O)C(=O)N[C@@H](CO)C(=O)N[C@@H](Cc1cnc[nH]1)C(=O)N1CCC[C@H]1C(=O)N[C@@H](CC)C(=O)N2` (stereo not given in full) (H-GCCSHP[Abu]CF[X1][Nle]PC-OH; disulfide 2-8, 3-13) to `CCCC[C@@H]1NC(=O)[C@H](CC2C=Nc3ccccc32)NC(=O)[C@H]([C@H](C)CC)NC(=O)[C@@H]2CSSC[C@H](NC(=O)CN)C(=O)N[C@@H](CSSC[C@@H](C(=O)O)NC(=O)[C@@H]3CCCN3C1=O)C(=O)N[C@@H](CO)C(=O)N[C@@H](Cc1cnc[nH]1)C(=O)N1CCC[C@H]1C(=O)N[C@@H](CC)C(=O)N2` (stereo not given in full), the inhibition falls from 22.3% to 15.4%.

Compared with `CCC[C@@H]1NC(=O)[C@H](Cc2c[nH]c3ccccc23)NC(=O)[C@H]([C@H](C)CC)NC(=O)[C@@H]2CSSC[C@H](NC(=O)CN)C(=O)N[C@@H](CSSC[C@@H](C(=O)O)NC(=O)[C@H](Cc3ccc(O)cc3)NC1=O)C(=O)N[C@@H](CO)C(=O)N[C@@H](Cc1cnc[nH]1)C(=O)N1CCC[C@H]1C(=O)N[C@@H](CC)C(=O)N2`, `CCC[C@@H]1NC(=O)[C@H](Cc2c[nH]c3ccccc23)NC(=O)[C@H]([C@H](C)CC)NC(=O)[C@@H]2CSSC[C@H](NC(=O)CN)C(=O)N[C@@H](CSSC[C@@H](C(=O)O)NC(=O)[C@H](Cc3ccc(O)cc3)NC1=O)C(=O)N[C@@H](CO)C(=O)N[C@@H](Cc1cnc[nH]1)C(=O)N1CCC[C@H]1C(=O)N1CCC[C@H]1C(=O)N2` is higher in inhibition: 47.5% for the first, 56.5% for the second.

Compared with `CCCC[C@@H]1NC(=O)[C@H](CO)NC(=O)[C@@H]2CSSC[C@@H](C(=O)O)NC(=O)[C@H](Cc3ccc(O)cc3)NC(=O)[C@H](CCC)NC(=O)[C@H](Cc3c[nH]c4ccccc34)NC(=O)[C@H]([C@H](C)CC)NC(=O)[C@H](CSSC[C@H](NC(=O)CN)C(=O)N2)NC(=O)[C@@H]2CCCN2C(=O)[C@@H]2CCCN2C1=O`, `CCCC[C@@H]1NC(=O)[C@H](CO)NC(=O)[C@@H]2CSSC[C@@H](C(=O)O)NC(=O)[C@@H]3CCCN3C(=O)[C@H](CCC)NC(=O)[C@H](Cc3c[nH]c4ccccc34)NC(=O)[C@H]([C@H](C)CC)NC(=O)[C@H](CSSC[C@H](NC(=O)CN)C(=O)N2)NC(=O)[C@@H]2CCCN2C(=O)[C@@H]2CCCN2C1=O` is lower in inhibition: 58.3% for the first, 38.9% for the second.

Compared with `CCCC[C@@H]1NC(=O)[C@H](Cc2c[nH]c3ccccc23)NC(=O)[C@H](Cc2ccccc2)NC(=O)[C@@H]2CSSC[C@H](NC(=O)CN)C(=O)N[C@@H](CSSC[C@@H](C(=O)O)NC(=O)[C@@H]3CCCN3C1=O)C(=O)N[C@@H](CO)C(=O)N[C@@H](CCCC)C(=O)N1CCC[C@H]1C(=O)N1CCC[C@H]1C(=O)N2` (H-GCCS[Nle]PPCFW[Nle]PC-OH; disulfide 2-8, 3-13), `CCC[C@@H]1NC(=O)[C@H](CC)NC(=O)[C@H](Cc2ccccc2)NC(=O)[C@@H]2CSSC[C@H](NC(=O)CN)C(=O)N[C@@H](CSSC[C@@H](C(=O)O)NC(=O)[C@@H]3CCCN3C1=O)C(=O)N[C@@H](CO)C(=O)N[C@@H](Cc1cnc[nH]1)C(=O)N1CCC[C@H]1C(=O)N1CCC[C@H]1C(=O)N2` (H-GCCSHPPCF[Abu][Nva]PC-OH; disulfide 2-8, 3-13) is higher in inhibition: 14.2% for the first, 36% for the second.

Compared with `CCC[C@@H]1NC(=O)[C@H](Cc2c[nH]c3ccccc23)NC(=O)[C@H]([C@H](C)CC)NC(=O)[C@@H]2CSSC[C@H](NC(=O)CN)C(=O)N[C@@H](CSSC[C@@H](C(=O)O)NC(=O)[C@@H]3CCCN3C1=O)C(=O)N[C@@H](CO)C(=O)N[C@@H](Cc1cnc[nH]1)C(=O)N1CCC[C@H]1C(=O)N1CCC[C@H]1C(=O)N2`, `CCCC[C@@H]1NC(=O)[C@H](CC)NC(=O)[C@H]([C@H](C)CC)NC(=O)[C@@H]2CSSC[C@H](NC(=O)CN)C(=O)N[C@@H](CSSC[C@@H](C(=O)O)NC(=O)[C@@H]3CCCN3C1=O)C(=O)N[C@@H](CO)C(=O)N[C@@H](Cc1cnc[nH]1)C(=O)N1CCC[C@H]1C(=O)N1CCC[C@H]1C(=O)N2` is lower in inhibition: 44.8% for the first, 38.1% for the second.

Work on `CCCC[C@@H]1NC(=O)[C@H](CO)NC(=O)[C@@H]2CSSC[C@@H](C(=O)O)NC(=O)[C@H](Cc3ccc(O)cc3)NC(=O)[C@H](CCC)NC(=O)[C@H](Cc3c[nH]c4ccccc34)NC(=O)[C@H](Cc3ccccc3)NC(=O)[C@H](CSSC[C@H](NC(=O)CN)C(=O)N2)NC(=O)[C@H](CC)NC(=O)[C@@H]2CCCN2C1=O` (H-GCCS[Nle]P[Abu]CFW[Nva]YC-OH; disulfide 2-8, 3-13) yielded an inhibition of 67.9%.
